According to ChEMBL document CHEMBL1275590, “Novel arylimidamides for treatment of visceral leishmaniasis” (Antimicrob Agents Chemother, 2010):
Activity calls are given as the source filed them.

Assays:
[1] = Induction of mutagenicity in Salmonella serovar Typhimurium TA 100 assessed as number of revertant colonies at 1 ug by Ames assay in presence of Aroclor 1254-induced rat liver S9 metabolic activation system; assay type: toxicity, subcellular, Salmonella enterica subsp. enterica serovar Typhimurium
In short: (§1)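 Ames plate incorporation with S. Typhimurium TA98 and TA100, with or without Aroclor 1254-induced rat liver S9 (10% vol/vol). Compound was dissolved in sterile water and serially diluted to 1–500 μg/plate. Positive controls were 2-nitrofluorene and sodium azide without S9, and 2-aminoanthracene with S9; sterile water and DMSO served as vehicles. Revertant colonies and background lawn were scored. A mutagen was defined as a mean revertant count at least 2-fold over solvent control. Single experiment.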

[2] = Induction of mutagenicity in Salmonella serovar Typhimurium TA 98 assessed as number of revertant colonies at 10 ug by Ames assay; assay type: toxicity, Salmonella enterica subsp. enterica serovar Typhimurium; conditions: in vivo; in short: as §1
[3] = Induction of mutagenicity in Salmonella serovar Typhimurium TA 98 assessed as number of revertant colonies at 50 ug by Ames assay; assay type: toxicity, Salmonella enterica subsp. enterica serovar Typhimurium
In short: (§2)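 Plate incorporation test, S. Typhimurium TA98 (and TA100), with or without Aroclor 1254-induced rat liver S9 (10% vol/vol). Compound dissolved in sterile water, serially diluted to 1–1,000 or 1–500 μg/plate. Positive controls: 2-nitrofluorene and sodium azide without S9, 2-aminoanthracene with S9; water and DMSO vehicle controls. Revertant colonies and background lawn scored; mutagen if mean revertants ≥2-fold solvent control. Single experiment.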

[4] = Induction of mutagenicity in Salmonella serovar Typhimurium TA 100 assessed as number of revertant colonies at 5 ug by Ames assay; assay type: toxicity, Salmonella enterica subsp. enterica serovar Typhimurium; conditions: in vivo
In short: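 Plate incorporation method with TA100, with and without Aroclor 1254-induced rat liver S9 (10% vol/vol). Compound dissolved in sterile water, serially diluted; plates scored for revertant count and background lawn versus controls. Mutagen if mean revertants at least 2-fold over mean solvent control. Positive controls: 2-nitrofluorene and sodium azide without S9, 2-aminoanthracene with S9; water and DMSO vehicles.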

[5] = Induction of mutagenicity in Salmonella serovar Typhimurium TA 100 assessed as number of revertant colonies at 500 ug by Ames assay; assay type: toxicity, Salmonella enterica subsp. enterica serovar Typhimurium; conditions: in vivo; in short: as §1
Leishmania donovani [6] = assay: Antileishmanial activity against Leishmania donovani promastigotes in BALB/c mouse assessed as inhibition of liver parasitemia at 30 mg/kg/day, ip administered for five days; assay type: functional, organism-based
In short: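 Murine VL model in L. donovani-infected mice. Compounds were dissolved in water and given i.p. or p.o. once daily for 5 days (4 days for one i.p. regimen). Liver parasitemia was compared with untreated controls by unpaired Student's t test, P ≤ 0.05.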

Leishmania donovani [7] = assay: Antileishmanial activity against Leishmania donovani WR378 infected in golden Syrian hamster assessed as reduction in liver parasitemia at 10 mg/kg/day, po administered for five days; assay type: functional; conditions: 120 h
In short: (§3)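 11-day golden hamster VL model adapted from an 8-day method, using L. donovani WR378 metacyclic promastigotes. Dosing was oral, once daily for 5 days. Animals were euthanized on day 11 post-infection. Liver, spleen and femoral bone marrow (flushed with Schneider's medium) were harvested.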

Leishmania donovani [8] = assay: Antileishmanial activity against Leishmania donovani WR378 infected in golden Syrian hamster assessed as reduction in spleen parasitemia at 30 mg/kg/day, po administered for five days; assay type: functional; conditions: 120 h; in short: as §3
Leishmania donovani [9] = assay: Antileishmanial activity against Leishmania donovani WR378 infected in golden Syrian hamster assessed as reduction in bone marrow parasitemia at 50 mg/kg/day, po administered for five days; assay type: functional; conditions: 120 h; in short: as §3
[10] = Clearance in Swiss Webster mouse at 5 mg/kg, iv by HPLC-MS/MS analysis; assay type: ADME, organism-based; design: dose 5 mg/kg, route intravenous; conditions: in vivo
In short: (§4)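 Male Swiss Webster mice, n = 3 per time point. For i.v., the compound was dissolved in sterile water, diluted 1:1 with 2× saline, and given as a tail-vein bolus over ~10–20 s. For p.o., it was given by gavage in sterile water. Dose volume was 5 ml/kg. Terminal plasma was taken from 5 min to 72 h and measured by HPLC-MS/MS (calibration 2.5–10,000 nM). Parameters came from noncompartmental analysis.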

Mus musculus [11] = assay: Toxicity in BALB/c mouse assessed as occurrence of tremor at 20 mg/kg/day, iv administered for five days measured on day 2; assay type: organism-based; design: route intravenous; conditions: in vivo
In short: (§5)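 Female BALB/c mice (n = 5 per dose), dosed once daily for 5 consecutive days p.o. (20 ml/kg) or i.v. (10 ml/kg) with compound in sterile water, prepared fresh daily under yellow light. Vehicle controls n = 5 per route. Clinical observations, body weights, serum chemistry and hematology on day 6 before necropsy; histopathology of formalin-fixed tissues. Chemistry analysed by one-way ANOVA with Dunnett's posttest.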

Mus musculus [12] = assay: Hepatotoxicity in BALB/c mouse assessed as AST level in serum at 100 mg/kg/day, po administered for five days (Rvb= 70 U/L); assay type: toxicity, organism-based; design: route oral; conditions: in vivo
[13] = Induction of mutagenicity in Salmonella serovar Typhimurium TA 98 assessed as number of revertant colonies at 50 ug by Ames assay in presence of Aroclor 1254-induced rat liver S9 metabolic activation system; assay type: toxicity, subcellular, Salmonella enterica subsp. enterica serovar Typhimurium; in short: as §2
[14] = Drug level in Swiss Webster mouse kidney at 5 mg/kg, iv after 2 hrs by HPLC/UV analysis; conditions: read-out: Drug uptake
Mus musculus [15] = assay: Toxicity in BALB/c mouse assessed as occurrence of edema at 150 mg/kg/day, po; assay type: organism-based; design: route oral; conditions: in vivo; in short: as §5
Mus musculus [16] = assay: Toxicity in BALB/c mouse assessed as occurrence of hemorrhage at 150 mg/kg/day, po; assay type: organism-based; design: route oral; conditions: in vivo; in short: as §5
Mus musculus [17] = assay: Toxicity in BALB/c mouse assessed as hypoactivity at 100 mg/kg/day, ip after second dose; assay type: organism-based; design: route intraperitoneal; conditions: in vivo
[18] = Cmax in Swiss Webster mouse at 4.9 mg/kg, iv by HPLC-MS/MS analysis; assay type: ADME, organism-based; design: dose 4.9 mg/kg, route intravenous; conditions: in vivo; in short: as §4
[19] = Tmax in Swiss Webster mouse at 4.9 mg/kg, iv by HPLC-MS/MS analysis; assay type: ADME, organism-based; design: dose 4.9 mg/kg, route intravenous; conditions: in vivo
In short: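 Male Swiss Webster mice (n = 3 per time point), single dose by oral gavage (sterile water solution) or tail-vein bolus i.v. (water diluted 1:1 with 2× saline, over ~10–20 s); dose volume 5 ml/kg. Terminal blood sampled from 5 min to 72 h postdose; plasma quantified by HPLC-MS/MS (positive-ion SRM). Noncompartmental analysis gave Cmax, Tmax, AUC0-∞, CL, Vss; bioavailability from p.o. versus i.v. exposure.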

Mus musculus [20] = assay: Toxicity in BALB/c mouse at 150 mg/kg/day, po administered for five days measured on day 5; assay type: organism-based; design: route oral; conditions: in vivo
In short: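 Five-day repeat-dose study in female BALB/c mice (n = 5 per dose level): oral dosing once daily for five consecutive days in sterile water prepared fresh daily under yellow light, 20 ml/kg. Vehicle controls received sterile water only. Clinical observations and body weights were recorded, with blood for hematology and serum chemistry taken on day 6 before necropsy. A veterinary pathologist examined formalin-fixed tissues.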

Mus musculus [21] = assay: Toxicity in BALB/c mouse assessed as occurrence of tremor at 150 mg/kg/day, po administered for five days measured on day 4; assay type: organism-based; design: route oral; conditions: in vivo; in short: as §5
Mus musculus [22] = assay: Toxicity in BALB/c mouse assessed as hyperactivity at 150 mg/kg/day, po administered for five days measured on day 5; assay type: organism-based; design: route oral; conditions: in vivo; in short: as §5
Mus musculus [23] = assay: Hepatotoxicity in BALB/c mouse assessed as AST level in serum at 10 mg/kg/day, iv administered for five days (Rvb= 65 U/L); assay type: toxicity, organism-based; design: route intravenous; conditions: in vivo

For `CC(C)Oc1cc(NC(=N)c2ccccn2)ccc1-c1ccc(-c2ccc(NC(=N)c3ccccn3)cc2OC(C)C)o1`, the Activity [1] was 159, the Activity [2] was 29 and the Activity [3] was 28. For the same compound, the Activity [4] was 145, the Activity [5] was “Toxic” and the Activity (Leishmania donovani [6]) was “Active”. The inhibition in vivo at 10 mg/kg/day (Leishmania donovani [7]) was 10%, the inhibition in vivo at 30 mg/kg/day (Leishmania donovani [8]) was 67% and the inhibition in vivo at 50 mg/kg/day (Leishmania donovani [9]) was 70%. For the same compound, the clearance [10] was 13.1 mL/min/kg, the Activity (Mus musculus [11]) was “Toxic” and the Activity (Mus musculus [12]) was 68 U/L. It also gave an Activity [13] of 39 and a concentration at 2 h [14] of 12.7 µM.

With `CCOc1cc(NC(=N)c2ccccn2)ccc1-c1ccc(-c2ccc(NC(=N)c3ccccn3)cc2OCC)o1` the Activity (Mus musculus [15]) was “Toxic”, the Activity (Mus musculus [16]) was “Toxic” and the Activity (Mus musculus [17]) was “Toxic”. The Cmax [18] was 4.24 µM, the Tmax [19] was 5 min and the Activity (Mus musculus [20]) was “Toxic”. The Activity (Mus musculus [21]) was “Toxic”, the Activity (Mus musculus [22]) was “Toxic” and the Activity (Mus musculus [23]) was 80 U/L.
